In ChEMBL document CHEMBL1124829, “Methylating agents as trypanocides” (1990):

Key:
Assay type in all cases: functional
Mus musculus [1] = test: (§1) Mean life extension in mice bearing Trypanosoma rhodesiense, after ip administration at a dose of 0.2 mmol/kg; parameters: unit: days
Procedure, shortened: (§2)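 Female CD-1 mice, 6-8 weeks old, 25-35 g, infected ip with about 10^6 freshly isolated trypanosomes in PBSG. At day 3 post-infection they got a single ip dose, dissolved in 50 µL DMSO or in 0.5 mL PBSG adjusted to pH 7.4. Activity is the days of survival beyond vehicle-only controls, as the mean of 4 mice to the nearest day. Parasitemia was monitored to exclude toxic deaths.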

Mus musculus [2] = test: Mean life extension in mice bearing Trypanosoma rhodesiense, after ip administration at a dose of 0.5 mmol/kg
Mus musculus [3] = test: Mean life extension was determined in mice bearing Trypanosoma evansi (SAK), after administration of 0.2 mmol/kg per dose
Procedure, shortened: (§3)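 Female CD-1 mice, 6-8 weeks old, were infected ip with about 10^6 cells in PBSG. When parasitemia reached about 10^8 cells/mL they got a single 0.2 mmol/kg dose in DMSO. The result is days survived beyond DMSO-only controls, as the mean of 4 animals to the nearest day with SE. Survival of 30 days or more was counted as cure.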

Mus musculus [4] = test: Mean life extension was determined in mice bearing Trypanosoma equiperdum (1559), after administration of 0.2 mmol/kg per dose; procedure, shortened: as §3
Mus musculus [5] = test: Mean life extension was determined in mice bearing Trypanosoma brucei (M110) after administration of 0.2 mmol/kg per dose; procedure, shortened: as §3
Mus musculus [6] = test: Mean life extension was determined in mice bearing Trypanosoma evansi (SN) after administration of 0.2 mmol/kg per dose; procedure, shortened: as §3
Mus musculus [7] = test: Mean life extension was determined in mice bearing Trypanosoma brucei gambiense (TxTAT 1.0), after administration of 0.2 mmol/kg per dose; procedure, shortened: as §3
Mus musculus [8] = test: Mean life extension was determined in mice bearing Trypanosoma brucei rhodesiense (YTAT 1.1) after administration of 0.2 mmol/kg per dose; procedure, shortened: as §3
Mus musculus [9] = test: Mean life extension in mice bearing Trypanosoma rhodesiense, after ip administration at 0.5 mmol/kg dose; procedure, shortened: as §2
Mus musculus [10] = test: Mean life extension in mice bearing Trypanosoma rhodesiense, after ip administration at 0.4 mmol/kg dose
Mus musculus [11] = test: Mean life extension in mice bearing Trypanosoma rhodesiense, after ip administration at 0.9 mmol/kg dose; procedure, shortened: as §2
Mus musculus [12] = test: as §1; procedure, shortened: as §2

`CCNNCC.Cl.Cl` showed a Mean life extension (Mus musculus [1]) of 0.

`CNNC.Cl.Cl` gave a Mean life extension (Mus musculus [1]) of 4.

With `CNN.Cl.Cl` the Mean life extension (Mus musculus [2]) was 1.

`CN(NC(=O)c1ccccc1)C(=O)c1ccccc1` showed a Mean life extension (Mus musculus [1]) of 0.

`O=S(=O)(NNS(=O)(=O)c1ccccc1)c1ccccc1` showed a Mean life extension (Mus musculus [1]) of 0.

For `CN(NS(C)(=O)=O)S(C)(=O)=O`, the Mean life extension (Mus musculus [3]) was greater than 30, the Mean life extension (Mus musculus [4]) was 12 and the Mean life extension (Mus musculus [5]) was 11. For the same compound, the Mean life extension (Mus musculus [6]) was 12, the Mean life extension (Mus musculus [1]) was 12 and the Mean life extension (Mus musculus [7]) was 13. The Mean life extension (Mus musculus [8]) was 12.

In the case of `CN(NS(=O)(=O)c1ccccc1)S(=O)(=O)c1ccccc1`, the Mean life extension (Mus musculus [1]) is reported as 5.

With `COc1ccc(S(=O)(=O)NN(C)S(C)(=O)=O)cc1` the Mean life extension (Mus musculus [1]) was 4.

With `CN(C)/N=N/c1[nH]cnc1C(N)=O` [DACARBAZINE] the Mean life extension (Mus musculus [9]) was greater than 30 and the Mean life extension (Mus musculus [1]) was 6.

`Cl.Cl.NN` [HYDRAZINE DIHYDROCHLORIDE] showed a Mean life extension (Mus musculus [2]) of 0.

In the case of `COS(C)(=O)=O` [METHANESULFONIC ACID METHYL ESTER], the Mean life extension (Mus musculus [1]) is reported as 1.

`CN(N=O)C(N)=O` [N-METHYL-N-NITROSUREA] was tested, and the Mean life extension (Mus musculus [10]) was greater than 30 and the Mean life extension (Mus musculus [1]) was 8.

For `CNNCc1ccc(C(=O)NC(C)C)cc1` [PROCARBAZINE], the Mean life extension (Mus musculus [11]) was greater than 30 and the Mean life extension (Mus musculus [1]) was 5.

For `CN(N=O)C(=O)N[C@@H](C=O)[C@@H](O)[C@H](O)[C@H](O)CO` [STREPTOZOCIN], the Mean life extension (Mus musculus [12]) was 4.

`CCOS(=O)(=O)OCC` [SULFURIC ACID DIETHYL ESTER] was tested, and the Mean life extension (Mus musculus [1]) was 0.

With `COS(=O)(=O)OC` [SULFURIC ACID DIMETHYL ESTER] the Mean life extension (Mus musculus [1]) was 3.
